As usually defined, the logP is a log measure of how a compound divides between an organic and an aqueous phase. As a reminder, the IC50 is the concentration that inhibits the measured activity by half. One may read the solubility as how much of the substance goes into solution per volume.

The values that follow come from ChEMBL document CHEMBL3865799, “Synthesis of a series of novel dihydroartemisinin monomers and dimers containing chalcone as a linker and their anticancer activity” (Eur J Med Chem, 2016).

Data set [1] can be described thus: Cytotoxicity against human HepG2 cells assessed as cell growth inhibition at 0.5 uM after 48 hrs by MTT assay. In kind it is functional. As to conditions: HepG2, 48 h, read-out: GI. Summed up: (§1)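 Adherent lines at 70–75% confluence, grown at 37 °C in 5% CO2 with 10% FCS. Exposed 48 h to compound in DMSO (vehicle <0.2% v/v). MTT dye added 3 h before termination; formazan dissolved in DMSO, OD 570 nm with 620 nm reference. Growth inhibition expressed as % of untreated; IC50 taken from the dose series.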
(Tetrazolium dyes change colour on reduction, which living cells bring about.)

For data set [2], the system named is HL-60. Kind of data set: Induction of apoptosis in human HL60 cells assessed as loss of mitochondrial membrane potential at 5 uM after 24 hrs by Rh123 dye-based FACS analysis (reference value: 5%). In kind it is functional. Background: A flow cytometer gives signals particle by particle.
Data set [3] in a line: Lipophilicity, log P of the compound at pH 7. In kind it is physicochemical. The note with it: buffer.
Data set [4] can be described thus: Cytotoxicity against human MIAPaCa2 cells assessed as cell growth inhibition at 1 uM after 48 hrs by MTT assay. In kind it is functional. As to conditions: MIA PaCa-2, 48 h, read-out: GI. The procedure, abridged:
as §1

A short description of data set [5]: Cytotoxicity against human LS180 cells assessed as cell growth inhibition at 1 uM after 48 hrs by MTT assay. The format is functional. As to conditions: LS180, 48 h, read-out: GI. The procedure, abridged:
as §1

Data set [6] is described as follows: Cytotoxicity against human HepG2 cells assessed as cell growth inhibition at 10 uM after 48 hrs by MTT assay. As to conditions: HepG2, 48 h, read-out: GI. In kind it is functional. The procedure, abridged: as §1
Data set [7] can be described thus: Cell cycle arrest in human HL60 cells assessed as accumulation at S phase at 0.2 uM after 24 hrs by propidium iodide-DNA fluorescence based FACS analysis (reference value: 53 %). The format is functional. As to conditions: HL-60. The procedure, abridged: (§2)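 HL-60 cells seeded at 0.5 × 10^6 cells/ml, exposed 24 h to compound (DMSO vehicle, <0.2% v/v). Pelleted at 400×g, PBS-washed, fixed in 70% ethanol at 4 °C overnight. RNase A treatment at 37 °C for 1.30 h, then propidium iodide staining for 20 min. Flow cytometry on 10,000 events, FL2-A vs FL2-W; subG0 (apoptotic) and phase populations gated.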

Data set [8] is described as follows: Cell cycle arrest in human HL60 cells assessed as accumulation at S phase at 5 uM after 24 hrs by propidium iodide-DNA fluorescence based FACS analysis (reference value: 53 %). In kind it is functional. As to conditions: HL-60. Summed up: as §2
Data set [9] is described as follows: Cell cycle arrest in human HL60 cells assessed as accumulation at G1 phase at 1 uM after 24 hrs by propidium iodide-DNA fluorescence based FACS analysis (reference value: 46 %). The format is functional. The note with it: HL-60. The procedure, abridged: as §2
The nature of data set [10]: Cell cycle arrest in human HL60 cells assessed as accumulation at subG0 phase after 24 hrs by propidium iodide-DNA fluorescence based FACS analysis. The format is functional. As to conditions: HL-60. The procedure, abridged: as §2
A short description of data set [11]: Cytotoxicity against human PC3 cells assessed as cell growth inhibition at 0.5 uM after 48 hrs by MTT assay. In kind it is functional. As to conditions: PC-3, 48 h, read-out: GI. Summed up:
as §1

A short description of data set [12]: Cytotoxicity against human HepG2 cells assessed as cell growth inhibition at 30 uM after 48 hrs by MTT assay. The format is functional. As to conditions: HepG2, 48 h, read-out: GI. Summed up:
as §1

Data set [13] is described as follows: Cell cycle arrest in human HL60 cells assessed as accumulation at subG0 phase at 5 uM after 24 hrs by propidium iodide-DNA fluorescence based FACS analysis (reference value: 5 %). The note with it: HL-60.
The nature of data set [14]: Cytotoxicity against human PC3 cells assessed as cell growth inhibition at 1 uM after 48 hrs by MTT assay. The format is functional. As to conditions: PC-3, 48 h, read-out: GI. Summed up:
as §1

The nature of data set [15]: Cytotoxicity against human PC3 cells assessed as cell growth inhibition at 50 uM after 48 hrs by MTT assay. The format is functional. The note with it: PC-3, 48 h, read-out: GI. Summed up: as §1
For data set [16], the system named is HL-60. Kind of data set: Induction of apoptosis in human HL60 cells assessed as morphological alterations after 24 hrs by hoechst 33258 staining-based microscopic analysis. In kind it is functional, cell-based. Summed up: (§3)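 HL-60 cells at 0.5 × 10^6/ml were treated for 24 h with […] compound in DMSO vehicle (<0.2%). Cells were fixed in cold acetic acid:methanol (1:3) for 1 h on ice, spread on slides and air-dried overnight. Slides were stained with Hoechst 33258 for 30 min, mounted in glycerol:PBS and viewed by fluorescence microscopy at 20×. Morphology was checked by phase contrast. One of three experiments shown.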

Data set [17] deals with HL-60. Kind of data set: Induction of apoptosis in human HL60 cells assessed as cell shrinkage after 24 hrs phase contrast microscopic analysis. The format is functional, cell-based. The procedure, abridged:
(§4)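 HL-60 cells at 0.5 × 10^6 cells/ml treated 24 h with compound at 0.2, 0.5, 1 or 5 (DMSO vehicle). Treated and control cells photographed under a phase contrast microscope at 20× and scored for morphology.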

Data set [18] is described as follows: Cytotoxicity against human MIAPaCa2 cells assessed as cell growth inhibition at 0.5 uM after 48 hrs by MTT assay. The format is functional. The note with it: MIA PaCa-2, 48 h, read-out: GI. Summed up:
as §1

Data set [19] in a line: Cell cycle arrest in human HL60 cells assessed as accumulation at G2 phase at 5 uM after 24 hrs by propidium iodide-DNA fluorescence based FACS analysis (reference value: 1 %). The format is functional. The note with it: HL-60. The procedure, abridged:
as §2

A further data set concerns Vero. Kind of data set: Selectivity index, ratio of IC50 for African green monkey Vero cells to IC50 for human MIAPaCa2 cells. The format is functional. Summed up: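 Suspension cells were seeded at 1.5 × 10^4 per well and adherent lines at 70–75% confluence, then exposed to a range of concentrations. MTT was added 3 h before the end, formazan dissolved in DMSO, and OD read at 570 nm (reference 620 nm). Growth inhibition was taken relative to untreated cells. IC50 came from the MTT data; SI = IC50 in Vero cells / IC50 in the tumour line.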

Data set [20] concerns HL-60. Kind of data set: Induction of apoptosis in human HL60 cells assessed as induction of apoptotic bodies at 0.5 uM after 24 hrs by hoechst 33258 staining-based microscopic analysis. In kind it is functional, cell-based. The procedure, abridged: as §3
Data set [21] relates to HL-60. The data set can be described thus: Induction of apoptosis in human HL60 cells assessed as blebs formation after 24 hrs phase contrast microscopic analysis. In kind it is functional, cell-based. Summed up: as §4
Data set [22] is described as follows: Cytotoxicity against human HepG2 cells assessed as cell growth inhibition at 1 uM after 48 hrs by MTT assay. In kind it is functional. The note with it: HepG2, 48 h, read-out: GI. Summed up: as §1
The nature of data set [23]: Cytotoxicity against human MIAPaCa2 cells assessed as cell growth inhibition after 48 hrs by MTT assay. The format is functional, cell-based. As to conditions: MIA PaCa-2, 48 h. The procedure, abridged:
as §1

The nature of data set [24]: Aqueous solubility of the compound at pH 7. In kind it is physicochemical.
In data set [25] the test system is HL-60. Kind of data set: Induction of apoptosis in human HL60 cells assessed as loss of mitochondrial membrane potential at 0.2 uM after 24 hrs by Rh123 dye-based FACS analysis (reference value: 5%). In kind it is functional.
Data set [26] concerns HL-60. The data set can be described thus: Induction of apoptosis in human HL60 cells assessed as condensation of nuclei after 24 hrs by hoechst 33258 staining-based microscopic analysis. In kind it is functional, cell-based. The procedure, abridged:
as §3

A short description of data set [27]: Cytotoxicity against human LS180 cells assessed as cell growth inhibition at 10 uM after 48 hrs by MTT assay. The note with it: LS180, 48 h, read-out: GI. In kind it is functional. Summed up: as §1
Data set [28] concerns HL-60. The data set can be described thus: Induction of apoptosis in human HL60 cells assessed as loss of mitochondrial membrane potential at 0.5 uM after 24 hrs by Rh123 dye-based FACS analysis (reference value: 5%). The format is functional.
Data set [29] in a line: Cytotoxicity against human HL60 cells assessed as cell growth inhibition at 10 uM after 48 hrs by MTT assay. In kind it is functional. The note with it: HL-60, 48 h, read-out: GI. The procedure, abridged:
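HL-60 suspension cells, 1.5 × 10^4 per well, grown at 37 °C in 5% CO2 with 10% FCS. Treated 48 h with compound in DMSO (vehicle <0.2% v/v). MTT added 3 h before the end. Formazan dissolved in DMSO and read at 570 nm (reference 620 nm). % growth inhibition computed against untreated cells; IC50 taken from the concentration series.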

Activity calls are given as the source filed them. The calls are words filed in the database; no cut-off is given here. Some results are limits rather than exact numbers.

For `C[C@H]1[C@@H](OCCOc2ccc(/C=C/C(=O)c3ccc(O)cc3)cc2)O[C@@H]2O[C@@]3(C)CC[C@H]4[C@H](C)CC[C@@H]1[C@@]24OO3`, the inhibition of growth at 0.5 µM in data set [1] is 20.2%; in data set [11], 19.3%; in [18] it was 6.2%. For the same molecule, the Activity in the data set with HL-60 [2] was 61%; in data set [7], 46%; in data set [8], 35%; in data set [9] it was 14%; in data set [10], “Dose-dependent effect”; in data set [13] it was 95%. For the same molecule, the Activity result with HL-60 [16] was “Dose-dependent effect”; in the data set on HL-60 [17], “Dose-dependent effect”; in data set [19] it was 10%; with HL-60 [21] it was “Dose-dependent effect”; with HL-60 [25] it was 9%; with HL-60 [26], “Dose-dependent effect”. For the same molecule, the Activity with HL-60 [28] is 27%. In [3], this molecule displayed a logP of -5.96. For the same molecule, the inhibition of growth at 1 µM in data set [4] was found to be 9.1%; in data set [5] it was 36.5%; in data set [14], 25.4%; in data set [22], 23.8%. The inhibition of growth at 10 µM in data set [6] came to 60.4%; in data set [27], 36.6%; in [29], 88.4%. Moreover, the inhibition of growth at 30 µM in data set [12] was in the range of 68.3 to 86.8%. Besides, the inhibition of growth at 50 µM in [15] came out at 88.9%. Moreover, the “Ratio IC50” value in the data set on Vero came to 88. Besides, the result in the data set with HL-60 [20] was Active. In addition, the IC50 in data set [23] is 22 µM. In data set [24], this molecule displayed a solubility of more than 100 µg/mL.

With `C[C@H]1[C@@H](OCCOc2cccc(C(=O)/C=C/c3ccc(O)cc3)c2)O[C@@H]2O[C@@]3(C)CC[C@H]4[C@H](C)CC[C@@H]1[C@@]24OO3`, the inhibition of growth at 0.5 µM in data set [1] is 25.2%; in data set [11], 15.2%; in [18], 12.7%. Also, the Activity in the data set on HL-60 [2] was 58%; in [7] it was 46%; in [8], 20%; in data set [9] it was 52%; in [10], “Dose-dependent effect”; in the data set on HL-60 [16], “Dose-dependent effect”. Also, the Activity entry is “Dose-dependent effect” in the data set with HL-60 [17]; 16% in data set [19]; “Dose-dependent effect” with HL-60 [21]; 7% in the data set with HL-60 [25]; “Dose-dependent effect” in the data set on HL-60 [26]; 34% in the data set with HL-60 [28]. The molecule also returned a lipophilicity (logP) in data set [3] of -5.96. Further, the inhibition of growth at 1 µM in data set [4] came out at 13%; in data set [5] it was 24.7%; in data set [14], 22.8%; in data set [22], 29.6%. Also, the values for the inhibition of growth at 10 µM in [6], in data set [27] and in data set [29] were 37.7%, 27.2% and 88.7%, respectively. Moreover, the inhibition of growth at 30 µM in [12] was 37.8 to 77.4%. In addition, the inhibition of growth at 50 µM in data set [15] was 87.9%. Also, in the data set with Vero, the “Ratio IC50” value came out at 32. Moreover, in the data set with HL-60 [20], the outcome was Active. The IC50 in data set [23] is 39 µM. The molecule further came in with a solubility in [24] of more than 100 µg/mL.

As for `C[C@H]1[C@@H](O)O[C@@H]2O[C@@]3(C)CC[C@H]4[C@H](C)CC[C@@H]1[C@@]24OO3` [ARTENIMOL], the Activity is 41% in the data set on HL-60 [2]; 49% in data set [7]; 20% in [8]; 62% in data set [9]; 27% in data set [13]; 5% in data set [19]. Also, the results for the Activity in the data set on HL-60 [25] and with HL-60 [28] were 8% and 20%, respectively. Besides, the inhibition of growth at 30 µM in [12] was 36%. Also, the inhibition of growth at 50 µM in data set [15] was determined as 43%. In the data set with Vero, the “Ratio IC50” value stood at 12. In addition, in data set [23], the half-maximal inhibitory concentration (IC50) was 58 µM. The inhibition of growth at 10 µM in [29] is 63%.
